The source of these data is ChEMBL document CHEMBL1153602, “Photochemical electrocyclisation of 3-vinylindoles to pyrido[2,3-a]-, pyrido[4,3-a]- and thieno[2,3-a]-carbazoles: design, synthesis, DNA binding and antitumor cell cytotoxicity” (2009).

In experiment [1] the target is T1, DNA topoisomerase 1 (Homo sapiens) (UniProt P11387).
T1 sequence (whole entry): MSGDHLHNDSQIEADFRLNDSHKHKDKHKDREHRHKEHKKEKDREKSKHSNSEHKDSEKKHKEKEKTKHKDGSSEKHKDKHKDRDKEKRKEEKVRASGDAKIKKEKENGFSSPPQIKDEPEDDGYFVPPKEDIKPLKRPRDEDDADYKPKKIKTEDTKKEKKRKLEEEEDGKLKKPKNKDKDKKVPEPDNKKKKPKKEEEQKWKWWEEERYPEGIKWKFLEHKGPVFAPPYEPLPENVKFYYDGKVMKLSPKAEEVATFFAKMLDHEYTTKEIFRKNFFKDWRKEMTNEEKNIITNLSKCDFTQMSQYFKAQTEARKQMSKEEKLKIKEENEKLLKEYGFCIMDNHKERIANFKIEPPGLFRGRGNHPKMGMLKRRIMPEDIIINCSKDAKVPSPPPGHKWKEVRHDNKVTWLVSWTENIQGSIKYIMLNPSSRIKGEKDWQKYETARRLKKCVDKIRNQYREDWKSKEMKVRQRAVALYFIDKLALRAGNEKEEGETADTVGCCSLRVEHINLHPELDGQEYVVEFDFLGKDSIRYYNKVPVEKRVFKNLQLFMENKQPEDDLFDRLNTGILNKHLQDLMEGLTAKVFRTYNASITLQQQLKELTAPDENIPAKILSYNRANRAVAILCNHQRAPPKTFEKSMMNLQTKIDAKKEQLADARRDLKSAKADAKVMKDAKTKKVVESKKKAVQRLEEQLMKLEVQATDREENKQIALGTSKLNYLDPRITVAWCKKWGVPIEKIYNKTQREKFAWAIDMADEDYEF
Put plainly: Inhibition of human topoisomerase 1-mediated DNA relaxation assessed as lack of nicking form by agarose gel electrophoresis. An outline of the steps: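 Supercoiled pUC19 (130 ng) was pre-incubated with compound at graded concentrations, or 20 or 50 µM in the cleavage assay. Human topoisomerase I (4 units) was then added for 45 min at 37 °C in 50 mM Tris pH 7.8, 50 mM KCl, 10 mM MgCl2, 1 mM DTT, 1 mM EDTA, 1 mM ATP. Camptothecin (20 µM) served as control. Samples ran on 1% agarose for 2 h at 120 V in TBE, with ethidium bromide either post-stained (relaxation) or included in the gel (cleavage).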

Experiment [2] has as its system HT-29. Put plainly: Cell cycle arrest in human HT-29 cells assessed as accumulation at G2/M phase after 24 hrs using PI staining by flow cytometry. The class given is functional, cell-based. Summed up: (§1)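 HT-29 cells, 3×10^5 per sample in exponential growth, were exposed to graded drug concentrations for 24 h. Cells were then trypsinised, fixed in 70% ethanol and stained 30 min in the dark with propidium iodide (50 µg/ml) plus RNase (100 µg/ml). DNA content was measured by flow cytometry, quantifying cell-cycle phases and the sub-G1 fraction.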
In general terms: A flow cytometer gives signals particle by particle.

Experiment [3] has as its system HT-29. In words: Cell cycle arrest in human HT-29 cells assessed as reduction of cells in G1 phase after 24 hrs using PI staining by flow cytometry. It counts as functional, cell-based. Summed up: as §1
Experiment [4] deals with HT-29. In words: Cell cycle arrest in human HT-29 cells assessed as accumulation at S phase at 25 uM after 24 hrs using PI staining by flow cytometry. The class given is functional. Summed up: as §1
Experiment [5] has as its system HT-29. Put plainly: Growth inhibition of human HT-29 cells after 48 hrs by sulforhodamine B protein assay. The class given is functional. Conditions: HT-29, 48 h. Summed up: (§2)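 NCI 60-cell-line screen. Dose–response used at least five concentrations in 10-fold dilutions with 48 h continuous drug exposure. Growth was estimated by sulforhodamine B protein staining. GI50 is the molar concentration giving 50% growth inhibition versus control.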
Background: In SRB staining, fixed cells bind dye roughly in proportion to their protein.

The subject of the next experiment is CCRF-CEM. In words: Growth inhibition of human CCRF-CEM cells after 48 hrs by sulforhodamine B protein assay. The class given is functional. An outline of the steps:
as §2

The test system of another experiment is COLO 205. In words: Growth inhibition of human COLO205 cells after 48 hrs by sulforhodamine B protein assay. Conditions: COLO 205, 48 h. It counts as functional. Summed up:
as §2

The next experiment concerns ACHN. Put plainly: Growth inhibition of human ACHN cells after 48 hrs by sulforhodamine B protein assay. The class given is functional. An outline of the steps: as §2
Experiment [6] relates to HT-29. Put plainly: Growth inhibition of human HT-29 cells by MTS assay. It counts as functional. Summed up:
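HT-29 cells, 3×10^3 per well, were seeded 24 h before treatment with compound at 1 nM–100 µM, run as 3 series of duplicate or triplicate points. After 72 h at 37 °C, MTS tetrazolium was added for 2 h and absorbance read at 492 nm. GC50 is the concentration halving cell number versus untreated control wells.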

The subject of experiment [7] is Calf thymus DNA. In words: Binding affinity to calf thymus DNA assessed as change in melting temperature at a compound to DNA molar ratio of 0.1 by UV-vis spectroscopy. It counts as nucleic-acid assay. Conditions: Bos taurus. Summed up:
(§3)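 UV absorbance of DNA at 260 nm recorded every minute from 20 to 100 °C, ramping 1 °C/min in a thermostated quartz cell. Tm is taken as the midpoint of the hyperchromic transition. ΔTm = Tm(DNA+drug) − Tm(DNA alone). Calf-thymus DNA or poly(dAdT)2 was used at DNA/drug ratios from 0.1 to 1.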

The subject of experiment [8] is Calf thymus DNA. Put plainly: Binding affinity to calf thymus DNA assessed as change in melting temperature at a compound to DNA molar ratio of 0.25 by UV-vis spectroscopy. Conditions: Bos taurus. The class given is nucleic-acid assay. An outline of the steps: as §3
The subject of experiment [9] is Calf thymus DNA. Put plainly: Binding affinity to calf thymus DNA assessed as change in melting temperature at a compound to DNA molar ratio of 0.5 by UV-vis spectroscopy. It counts as nucleic-acid assay. Conditions: Bos taurus. An outline of the steps:
as §3

For experiment [10], the system named is Calf thymus DNA. In words: Binding affinity to calf thymus DNA assessed as change in melting temperature at a compound to DNA molar ratio of 1 by UV-vis spectroscopy. The class given is nucleic-acid assay. Conditions: Bos taurus. Summed up:
as §3

In experiment [11] the test system is Nucleic Acid. Put plainly: Binding affinity to poly(dA).poly(dT) duplex DNA assessed as change in thermal melting temperature at compound to DNA ratio of 0.1 by UV-vis spectroscopy. It counts as nucleic-acid assay.
The test system of experiment [12] is Nucleic Acid. In words: Binding affinity to poly(dA).poly(dT) duplex DNA assessed as change in thermal melting temperature at compound to DNA ratio of 0.25 by UV-vis spectroscopy. It counts as nucleic-acid assay.
Experiment [13] deals with Nucleic Acid. In words: Binding affinity to poly(dA).poly(dT) duplex DNA assessed as change in thermal melting temperature at compound to DNA ratio of 0.5 by UV-vis spectroscopy. The class given is nucleic-acid assay.
Experiment [14] relates to Nucleic Acid. Put plainly: Binding affinity to poly(dA).poly(dT) duplex DNA assessed as change in thermal melting temperature at compound to DNA ratio of 1 by UV-vis spectroscopy. The class given is nucleic-acid assay.
Experiment [15] concerns Calf thymus DNA. Put plainly: Binding affinity to calf thymus DNA assessed as enhancement constant by fluorescence spectroscopy. It counts as nucleic-acid assay. Conditions: Bos taurus. Summed up: (§4)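 Drug at a fixed 20 µM in 1 ml BPE buffer in a 10 mm quartz cuvette, titrated with CT-DNA at 10–200 µM base pairs. Excitation was set at each compound's own wavelength (276–319 nm). Constants came from Stern–Volmer plots of F0/F against CT-DNA concentration, with the slope taken as Ksv.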

In experiment [16] the test system is Nucleic Acid. Put plainly: Binding affinity to pBS 117bp DNA by DnaseI footprinting assay. It counts as nucleic-acid assay. Summed up:
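Ligand and fragment were pre-incubated 15 min at 37 °C, then digested with DNase I at 0.001 unit/ml in 20 mM NaCl, 2 mM MgCl2, 2 mM MnCl2, pH 7.3. Products were resolved on a denaturing 8% polyacrylamide/8 M urea gel, with a G-track marker.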

Experiment [17] concerns the target DNA topoisomerase 2-alpha (Homo sapiens) (UniProt P11388). In words: Inhibition of human topoisomerase 2-mediated DNA relaxation assessed as double stranded break form by agarose gel electrophoresis. An outline of the steps:
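Supercoiled pUC19 (130 ng) with compound at 20 or 50 µM, or etoposide as control, was incubated with human topoisomerase II (4 units) for 45 min at 37 °C in cleavage buffer. The reaction was stopped with 0.25% SDS plus proteinase K for 30 min at 50 °C. DNA forms were separated on 1% agarose containing ethidium bromide in TBE.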

The test system of experiment [18] is Calf thymus DNA. Put plainly: Binding affinity to calf thymus DNA assessed as quenching constant by fluorescence spectroscopy. It counts as nucleic-acid assay. Conditions: Bos taurus. Summed up: as §4
Experiment [19] has as its system Calf thymus DNA. Put plainly: Binding affinity to calf thymus DNA assessed as negative dichroic signal at phosphate/drug ratio by circular dichroism spectra. It counts as nucleic-acid assay. Conditions: Bos taurus. Summed up:
(§5)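 Circular dichroism of drug at […] in 1 ml of 1 mM sodium cacodylate, pH 7.0, with or without CT-DNA at 10–200 µM. Phosphate/compound ratio ran from 0.4 to 8. The induced CD signal in the ligand absorption region was recorded.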
For orientation: CD spectra are sensitive to the conformation of chiral molecules.

Experiment [20] deals with Calf thymus DNA. Put plainly: Binding affinity to calf thymus DNA assessed as positive dichroic signal at phosphate/drug ratio by circular dichroism spectra. It counts as nucleic-acid assay. Conditions: Bos taurus. Summed up:
as §5

Active and inactive are the calls of the source. No cut-off for these calls is given here.

DNA topoisomerase 2-alpha (Homo sapiens), sequence (P11388 whole entry): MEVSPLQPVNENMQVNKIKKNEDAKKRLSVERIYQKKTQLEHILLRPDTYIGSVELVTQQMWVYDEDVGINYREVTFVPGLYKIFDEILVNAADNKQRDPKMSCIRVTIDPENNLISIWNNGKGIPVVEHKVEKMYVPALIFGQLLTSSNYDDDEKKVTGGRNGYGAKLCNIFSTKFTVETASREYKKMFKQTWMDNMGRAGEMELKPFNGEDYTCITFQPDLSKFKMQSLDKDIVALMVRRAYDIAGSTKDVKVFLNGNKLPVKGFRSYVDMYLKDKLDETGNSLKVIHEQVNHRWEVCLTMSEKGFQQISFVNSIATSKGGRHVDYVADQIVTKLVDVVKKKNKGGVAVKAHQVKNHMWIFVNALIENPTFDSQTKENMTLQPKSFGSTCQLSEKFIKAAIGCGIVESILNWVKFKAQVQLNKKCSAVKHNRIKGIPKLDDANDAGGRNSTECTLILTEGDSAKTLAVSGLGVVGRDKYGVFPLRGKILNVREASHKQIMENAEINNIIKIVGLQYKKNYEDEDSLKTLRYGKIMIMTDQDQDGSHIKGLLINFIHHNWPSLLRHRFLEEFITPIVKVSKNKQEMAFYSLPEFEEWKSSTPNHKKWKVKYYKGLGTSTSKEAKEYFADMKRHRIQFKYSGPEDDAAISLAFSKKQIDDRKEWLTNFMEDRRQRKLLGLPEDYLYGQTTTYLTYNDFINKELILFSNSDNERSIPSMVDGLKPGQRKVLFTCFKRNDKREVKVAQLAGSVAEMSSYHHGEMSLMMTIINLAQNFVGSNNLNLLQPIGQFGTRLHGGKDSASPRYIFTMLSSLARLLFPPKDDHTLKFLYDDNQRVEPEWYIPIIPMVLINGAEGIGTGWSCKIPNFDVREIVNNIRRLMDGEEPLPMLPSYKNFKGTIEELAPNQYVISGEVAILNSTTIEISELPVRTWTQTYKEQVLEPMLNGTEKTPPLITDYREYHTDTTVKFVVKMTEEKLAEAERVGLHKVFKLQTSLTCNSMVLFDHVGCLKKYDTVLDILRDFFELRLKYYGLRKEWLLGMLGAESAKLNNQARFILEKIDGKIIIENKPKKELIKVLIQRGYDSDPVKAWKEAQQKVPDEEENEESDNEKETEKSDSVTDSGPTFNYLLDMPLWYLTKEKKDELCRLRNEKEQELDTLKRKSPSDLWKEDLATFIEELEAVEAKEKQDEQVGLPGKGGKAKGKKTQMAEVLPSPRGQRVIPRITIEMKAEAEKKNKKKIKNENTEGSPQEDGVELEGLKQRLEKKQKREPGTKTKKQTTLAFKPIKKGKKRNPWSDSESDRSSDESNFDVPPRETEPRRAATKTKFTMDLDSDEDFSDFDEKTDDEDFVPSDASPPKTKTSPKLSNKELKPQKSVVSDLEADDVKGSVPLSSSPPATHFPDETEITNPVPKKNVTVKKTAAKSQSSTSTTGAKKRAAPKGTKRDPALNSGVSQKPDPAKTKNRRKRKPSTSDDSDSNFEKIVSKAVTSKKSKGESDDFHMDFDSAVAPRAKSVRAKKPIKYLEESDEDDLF

For `CC[C@@]1(O)C(=O)OCc2c1cc1n(c2=O)Cc2cc3ccccc3nc2-1`, in experiment [1], the outcome was Active.
Turning to `CN(C)CCCNC(=O)c1cc2c3ccccc3[nH]c2c2ncccc12`, the outcome (in the experiment with HT-29 [2]; in the experiment on HT-29 [3]; with Nucleic Acid [16]; in experiment [1]; in experiment [17]) was Active. Further, the Activity with HT-29 [4] is 31.7%; in the experiment with Calf thymus DNA [15], 5.94 ×10² /M. Also, the GI50 is 10.3 µM in the experiment with HT-29 [5] (read-out: GI50); 1.02 µM with HT-29 [5] (read-out: pGI50 (converted)); 4.31 µM with CCRF-CEM (read-out: GI50); 4.27 µM with CCRF-CEM (read-out: pGI50 (converted)); 4.43 µM with COLO 205 (read-out: GI50); 4.47 µM in the experiment with COLO 205 (read-out: pGI50 (converted)). In addition, the GI50 in the experiment with ACHN (read-out: GI50) is 5.24 µM; in the experiment with ACHN (read-out: pGI50 (converted)), 5.25 µM; in the experiment with HT-29 [6], 10.1 µM. The ΔTm in the experiment with Calf thymus DNA [7] amounted to 0 °C; in the experiment with Calf thymus DNA [8], 4.4 °C; in the experiment with Calf thymus DNA [9], 4.4 °C; in the experiment on Calf thymus DNA [10], 7.3 °C; in the experiment on Nucleic Acid [11], 2.9 °C; with Nucleic Acid [12] it was 8.9 °C. In addition, the ΔTm turned out to be 11.6 °C with Nucleic Acid [13] and 17.5 °C with Nucleic Acid [14].
Regarding `CN(C)CCCNC(=O)c1cc2c3cc(Cl)ccc3[nH]c2c2ccncc12`, the outcome with HT-29 [2], in the experiment with Calf thymus DNA [19], with Calf thymus DNA [20] and with Nucleic Acid [16] was Active. In the experiment on HT-29 [6], this compound registered a GI50 of 2.2 µM. The ΔTm with Calf thymus DNA [7] turned out to be 3.6 °C; in the experiment with Calf thymus DNA [8], 6.6 °C; in the experiment with Calf thymus DNA [9] it was 10.7 °C; in the experiment with Calf thymus DNA [10], 13.9 °C; in the experiment on Nucleic Acid [11] it was 10.3 °C; in the experiment with Nucleic Acid [12], 17.3 °C. Also, the values for the ΔTm in the experiment with Nucleic Acid [13] and in the experiment with Nucleic Acid [14] were 22.7 °C and 28.3 °C, respectively. Moreover, in the experiment with Calf thymus DNA [18], the KSV came to 9.95 ×10³ /M.
`O=C(NCCCN1CCOCC1)c1cc2c3cccc(Cl)c3[nH]c2c2ncccc12`: the ΔTm is 0 °C in the experiment on Calf thymus DNA [7]; 0.7 °C in the experiment with Calf thymus DNA [8]; 0.4 °C in the experiment on Calf thymus DNA [9]; 0.6 °C in the experiment with Calf thymus DNA [10]; 2.1 °C with Nucleic Acid [11]; 3.9 °C with Nucleic Acid [12]. Also, the shift in melting temperature (ΔTm) in the experiment with Nucleic Acid [13] and in the experiment with Nucleic Acid [14] was 5.3 °C each time. Besides, in the experiment on Nucleic Acid [16], the result was inactive.

By ΔTm is commonly meant the change in melting temperature against a reference sample.
